Data published in ChEMBL document CHEMBL1134643 (J Med Chem, 2001).
Calls of active or inactive are those of the source. No cut-off for these calls is given here.

Experiments:
[1] = target: Nociceptin receptor (Mus musculus) (UniProt P35377); test: Maximum receptor binding in the electrically stimulated mouse vas deferens; assay type: functional, tissue-based
Outline: (§1)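 Vas deferens from male Swiss mice (25-30 g) is held in Mg2+-free Krebs at 33 °C, gassed with 95% O2/5% CO2 at pH 7.4. Tissue is stimulated at 0.05 Hz with 1 ms supramaximal pulses under 0.3 g resting tension, and twitches are recorded isotonically.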

[2] = target: Nociceptin receptor (Mus musculus, UniProt P35377); test: Inhibition of [3H]NC-NH2 binding to mouse forebrain membranes; parameters: species or system Membrane
[3] = species on record: Mus musculus; test: Antagonist activity of compound in the electrically stimulated mouse vas deferens; Inactive; assay type: functional
Outline: (§2)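 Peptides without agonist effect in the mouse vas deferens (Mg2+-free Krebs, 33 °C, 0.05 Hz, 1 ms pulses) are tested up to 10 μM. Each is added 15 min before a cumulative concentration-response curve to NC(1-13)-NH2. pKB is calculated with the Gaddum-Schild equation, taking slope as unity, from the concentration-ratio of equieffective agonist concentrations.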

[4] = species on record: Mus musculus; test: Maximum receptor binding assay determined by using mouse forebrain membrane and [3H]NC-NH2; Inactive; assay type: functional
Outline: (§3)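 Forebrains from male Swiss mice are homogenised in 50 mM Tris-HCl, 2 mM EDTA, 100 μM PMSF, pH 7.4. Membranes are preincubated 30 min at 37 °C and stored at -80 °C. Displacement uses 0.5 nM [3H]NC-NH2, 200 μg protein, and graded ligand concentrations up to 10 μM, for 120 min at 25 °C.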

[5] = species on record: Mus musculus; test: Agonist activity of compound in the electrically stimulated mouse vas deferens; Inactive; assay type: functional; outline: as §1
[6] = species on record: Mus musculus; test: Maximum receptor binding assay determined by using mouse forebrain membrane and [3H]NC-NH2 at 10 uM; assay type: functional
[7] = species on record: Mus musculus; test: Maximum receptor binding assay determined by using mouse forebrain membrane and [3H]NC-NH2; assay type: functional; outline: as §3
[8] = target: Nociceptin receptor (Homo sapiens, UniProt P41146); test: Inhibition of forskolin stimulated cAMP accumulation in CHO cells stably expressing the human OP4 receptor; assay type: functional, cell-based
[9] = species on record: Mus musculus; test: Antagonist activity of compound in the electrically stimulated mouse vas deferens; assay type: functional; outline: as §2
[10] = species on record: Mus musculus; test: receptor binding constant using mouse forebrain membranes and [3H]NC-NH2 as radioligand; assay type: functional, Membrane; outline: as §3
[11] = species on record: Mus musculus; test: Maximum receptor binding using mouse forebrain membranes and [3H]NC-NH2; assay type: functional; settings: Membrane; outline: as §3

Sequence of Nociceptin receptor (Mus musculus) (P35377 whole entry): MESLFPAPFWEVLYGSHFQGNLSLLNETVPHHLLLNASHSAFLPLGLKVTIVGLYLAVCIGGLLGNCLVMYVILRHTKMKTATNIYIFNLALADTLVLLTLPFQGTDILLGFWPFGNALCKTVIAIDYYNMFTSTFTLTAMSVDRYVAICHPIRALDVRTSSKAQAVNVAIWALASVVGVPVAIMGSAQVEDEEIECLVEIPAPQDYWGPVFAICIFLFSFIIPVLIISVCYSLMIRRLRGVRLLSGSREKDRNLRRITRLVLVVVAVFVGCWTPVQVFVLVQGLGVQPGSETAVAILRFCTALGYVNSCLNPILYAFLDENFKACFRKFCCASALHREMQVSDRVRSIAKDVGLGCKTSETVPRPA
Sequence of Nociceptin receptor (Mus musculus, UniProt P35377) (P35377 whole entry): as above
Sequence of Nociceptin receptor (Homo sapiens, UniProt P41146) (P41146 whole entry): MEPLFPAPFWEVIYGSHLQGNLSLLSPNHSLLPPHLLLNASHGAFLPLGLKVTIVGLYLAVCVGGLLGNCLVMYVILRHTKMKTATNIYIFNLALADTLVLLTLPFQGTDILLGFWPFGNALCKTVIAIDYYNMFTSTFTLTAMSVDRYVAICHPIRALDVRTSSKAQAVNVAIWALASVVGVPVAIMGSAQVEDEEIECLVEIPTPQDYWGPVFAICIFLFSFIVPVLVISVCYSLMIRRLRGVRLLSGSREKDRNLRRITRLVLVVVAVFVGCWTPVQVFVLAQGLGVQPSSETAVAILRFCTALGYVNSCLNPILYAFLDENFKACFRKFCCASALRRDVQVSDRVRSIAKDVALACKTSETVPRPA

| SMILES | Emax [1] [%] | Ki [2] [nM] | further results |
| --- | --- | --- | --- |
| C[C@H](NC(=O)CNC(=O)[C@@H](NC(=O)[C@H](Cc1cccc(F)c1)NC(=O)CNC(=O)CNC(=O)[C@@H](N)Cc1ccccc1)[C@@H](C)O)C(=O)N[C@@H](CCCN=C(N)N)C(=O)N[C@@H](CCCCN)C(=O)N[C@@H](CO)C(=O)N[C@@H](C)C(=O)N[C@@H](CCCN=C(N)N)C(=O)N[C@@H](CCCCN)C(N)=O | -90 | 0.891 | – |
| CC(C)C[C@H](NC(=O)[C@H](CCCCN)NC(=O)[C@H](CCCN=C(N)N)NC(=O)[C@H](C)NC(=O)[C@H](CO)NC(=O)[C@H](CCCCN)NC(=O)[C@H](CCCN=C(N)N)NC(=O)[C@H](C)NC(=O)CNC(=O)[C@@H](NC(=O)[C@H](Cc1ccccc1)NC(=O)CNC(=O)CNC(=O)[C@@H](N)Cc1ccccc1)[C@@H](C)O)C(=O)N[C@@H](C)C(=O)N[C@@H](CC(N)=O)C(=O)N[C@@H](CCC(N)=O)C(=O)O | – | 1.91 | – |
| C[C@H](NC(=O)CNC(=O)[C@@H](NC(=O)[C@H](Cc1ccc(Cl)cc1)NC(=O)CNC(=O)CNC(=O)[C@@H](N)Cc1ccccc1)[C@@H](C)O)C(=O)N[C@@H](CCCN=C(N)N)C(=O)N[C@@H](CCCCN)C(=O)N[C@@H](CO)C(=O)N[C@@H](C)C(=O)N[C@@H](CCCN=C(N)N)C(=O)N[C@@H](CCCCN)C(N)=O | -82 | 0.794 | – |
| C[C@H](NC(=O)CNC(=O)[C@@H](NC(=O)[C@H](Cc1ccc(-c2ccccc2)cc1)NC(=O)CNC(=O)CNC(=O)[C@@H](N)Cc1ccccc1)[C@@H](C)O)C(=O)N[C@@H](CCCN=C(N)N)C(=O)N[C@@H](CCCCN)C(=O)N[C@@H](CO)C(=O)N[C@@H](C)C(=O)N[C@@H](CCCN=C(N)N)C(=O)N[C@@H](CCCCN)C(N)=O | – | – | pKb [3]: inactive; Emax [4]: inactive; Log EC50 [5]: inactive |
| C[C@H](NC(=O)CNC(=O)[C@@H](NC(=O)[C@H](Cc1ccc(Br)cc1)NC(=O)CNC(=O)CNC(=O)[C@@H](N)Cc1ccccc1)[C@@H](C)O)C(=O)N[C@@H](CCCN=C(N)N)C(=O)N[C@@H](CCCCN)C(=O)N[C@@H](CO)C(=O)N[C@@H](C)C(=O)N[C@@H](CCCN=C(N)N)C(=O)N[C@@H](CCCCN)C(N)=O | -85 | 1.82 | – |
| C[C@H](NC(=O)CNC(=O)[C@@H](NC(=O)[C@H](Cc1ccc(F)cc1)NC(=O)CNC(=O)CNC(=O)[C@@H](N)Cc1ccccc1)[C@@H](C)O)C(=O)N[C@@H](CCCN=C(N)N)C(=O)N[C@@H](CCCCN)C(=O)N[C@@H](CO)C(=O)N[C@@H](C)C(=O)N[C@@H](CCCN=C(N)N)C(=O)N[C@@H](CCCCN)C(N)=O | -85 | 0.398 | – |
| C[C@H](NC(=O)CNC(=O)[C@@H](NC(=O)[C@H](Cc1ccc(C#N)cc1)NC(=O)CNC(=O)CNC(=O)[C@@H](N)Cc1ccccc1)[C@@H](C)O)C(=O)N[C@@H](CCCN=C(N)N)C(=O)N[C@@H](CCCCN)C(=O)N[C@@H](CO)C(=O)N[C@@H](C)C(=O)N[C@@H](CCCN=C(N)N)C(=O)N[C@@H](CCCCN)C(N)=O | -84 | 0.603 | – |
| C[C@H](NC(=O)CNC(=O)[C@@H](NC(=O)[C@H](Cc1ccc([N+](=O)[O-])cc1)NC(=O)CNC(=O)CNC(=O)[C@@H](N)Cc1ccccc1)[C@@H](C)O)C(=O)N[C@@H](CCCN=C(N)N)C(=O)N[C@@H](CCCCN)C(=O)N[C@@H](CO)C(=O)N[C@@H](C)C(=O)N[C@@H](CCCN=C(N)N)C(=O)N[C@@H](CCCCN)C(N)=O | -86 | 0.302 | – |
| C[C@H](NC(=O)CNC(=O)[C@@H](NC(=O)CN(Cc1ccccc1)C(=O)CNC(=O)CNC(=O)[C@@H](N)Cc1ccccc1)[C@@H](C)O)C(=O)N[C@@H](CCCN=C(N)N)C(=O)N[C@@H](CCCCN)C(=O)N[C@@H](CO)C(=O)N[C@@H](C)C(=O)N[C@@H](CCCN=C(N)N)C(=O)N[C@@H](CCCCN)C(N)=O | – | – | Emax [6]: -16% |
| C[C@H](NC(=O)CNC(=O)[C@@H](NC(=O)[C@H](Cc1ccccc1)N(C)C(=O)CNC(=O)CNC(=O)[C@@H](N)Cc1ccccc1)[C@@H](C)O)C(=O)N[C@@H](CCCN=C(N)N)C(=O)N[C@@H](CCCCN)C(=O)N[C@@H](CO)C(=O)N[C@@H](C)C(=O)N[C@@H](CCCN=C(N)N)C(=O)N[C@@H](CCCCN)C(N)=O | – | – | Emax [7]: -84% |
| C[C@H](NC(=O)CNC(=O)[C@@H](NC(=O)[C@H](Cc1ccc(N)cc1)NC(=O)CNC(=O)CNC(=O)[C@@H](N)Cc1ccccc1)[C@@H](C)O)C(=O)N[C@@H](CCCN=C(N)N)C(=O)N[C@@H](CCCCN)C(=O)N[C@@H](CO)C(=O)N[C@@H](C)C(=O)N[C@@H](CCCN=C(N)N)C(=O)N[C@@H](CCCCN)C(N)=O | -23 | 1780 | – |
| C[C@H](NC(=O)CNC(=O)[C@@H](NC(=O)[C@H](Cc1ccccc1)NC(=O)CNC(=O)CNC(=O)[C@@H](N)Cc1ccccc1)[C@@H](C)O)C(=O)N[C@@H](CCCNC(=N)N)C(=O)N[C@@H](CCCCN)C(=O)N[C@@H](CO)C(=O)N[C@@H](C)C(=O)N[C@@H](CCCNC(=N)N)C(=O)N[C@@H](CCCCN)C(N)=O | – | – | Emax [7]: -82% |
| C[C@H](NC(=O)CNC(=O)[C@@H](NC(=O)[C@H](Cc1ccccc1F)NC(=O)CNC(=O)CNC(=O)[C@@H](N)Cc1ccccc1)[C@@H](C)O)C(=O)N[C@@H](CCCN=C(N)N)C(=O)N[C@@H](CCCCN)C(=O)N[C@@H](CO)C(=O)N[C@@H](C)C(=O)N[C@@H](CCCN=C(N)N)C(=O)N[C@@H](CCCCN)C(N)=O | -94 | 3.63 | – |
| C[C@H](NC(=O)CNC(=O)[C@@H](NC(=O)[C@H](Cc1ccc(O)cc1)NC(=O)CNC(=O)CNC(=O)[C@@H](N)Cc1ccccc1)[C@@H](C)O)C(=O)N[C@@H](CCCN=C(N)N)C(=O)N[C@@H](CCCCN)C(=O)N[C@@H](CO)C(=O)N[C@@H](C)C(=O)N[C@@H](CCCN=C(N)N)C(=O)N[C@@H](CCCCN)C(N)=O | – | 501 | EC50 [8]: 135 nM; pKb [9]: 5.47 |
| COc1ccc(C[C@H](NC(=O)CNC(=O)CNC(=O)[C@@H](N)Cc2ccccc2)C(=O)N[C@H](C(=O)NCC(=O)N[C@@H](C)C(=O)N[C@@H](CCCN=C(N)N)C(=O)N[C@@H](CCCCN)C(=O)N[C@@H](CO)C(=O)N[C@@H](C)C(=O)N[C@@H](CCCN=C(N)N)C(=O)N[C@@H](CCCCN)C(N)=O)[C@@H](C)O)cc1 | -80 | 89.1 | EC50 [8]: 63.1 nM |
| C[C@H](NC(=O)CNC(=O)[C@@H](NC(=O)[C@H](CC1CCCCC1)NC(=O)CNC(=O)CNC(=O)[C@@H](N)Cc1ccccc1)[C@@H](C)O)C(=O)N[C@@H](CCCN=C(N)N)C(=O)N[C@@H](CCCCN)C(=O)N[C@@H](CO)C(=O)N[C@@H](C)C(=O)N[C@@H](CCCN=C(N)N)C(=O)N[C@@H](CCCCN)C(N)=O | – | – | Emax [6]: -34% |
| C[C@H](NC(=O)CNC(=O)[C@@H](NC(=O)[C@@H](NC(=O)CNC(=O)CNC(=O)[C@@H](N)Cc1ccccc1)[C@@H](C)c1ccccc1)[C@@H](C)O)C(=O)N[C@@H](CCCN=C(N)N)C(=O)N[C@@H](CCCCN)C(=O)N[C@@H](CO)C(=O)N[C@@H](C)C(=O)N[C@@H](CCCN=C(N)N)C(=O)N[C@@H](CCCCN)C(N)=O | – | – | Emax [7]: -86% |
| C[C@H](NC(=O)CNC(=O)[C@@H](NC(=O)[C@H](Cc1ccc(C(F)(F)F)cc1)NC(=O)CNC(=O)CNC(=O)[C@@H](N)Cc1ccccc1)[C@@H](C)O)C(=O)N[C@@H](CCCN=C(N)N)C(=O)N[C@@H](CCCCN)C(=O)N[C@@H](CO)C(=O)N[C@@H](C)C(=O)N[C@@H](CCCN=C(N)N)C(=O)N[C@@H](CCCCN)C(N)=O | -75 | 1 | – |
| C[C@H](NC(=O)CNC(=O)[C@@H](NC(=O)[C@H](Cc1ccc2ccccc2c1)NC(=O)CNC(=O)CNC(=O)[C@@H](N)Cc1ccccc1)[C@@H](C)O)C(=O)N[C@@H](CCCN=C(N)N)C(=O)N[C@@H](CCCCN)C(=O)N[C@@H](CO)C(=O)N[C@@H](C)C(=O)N[C@@H](CCCN=C(N)N)C(=O)N[C@@H](CCCCN)C(N)=O | – | – | Emax [7]: -75% |
| Cc1ccc(C[C@H](NC(=O)CNC(=O)CNC(=O)[C@@H](N)Cc2ccccc2)C(=O)N[C@H](C(=O)NCC(=O)N[C@@H](C)C(=O)N[C@@H](CCCN=C(N)N)C(=O)N[C@@H](CCCCN)C(=O)N[C@@H](CO)C(=O)N[C@@H](C)C(=O)N[C@@H](CCCN=C(N)N)C(=O)N[C@@H](CCCCN)C(N)=O)[C@@H](C)O)cc1 | -73 | – | Log Ki [10]: -7.84 |
| C[C@H](NC(=O)CNC(=O)[C@@H](NC(=O)[C@H](Cc1ccc(I)cc1)NC(=O)CNC(=O)CNC(=O)[C@@H](N)Cc1ccccc1)[C@@H](C)O)C(=O)N[C@@H](CCCN=C(N)N)C(=O)N[C@@H](CCCCN)C(=O)N[C@@H](CO)C(=O)N[C@@H](C)C(=O)N[C@@H](CCCN=C(N)N)C(=O)N[C@@H](CCCCN)C(N)=O | -76 | 17.4 | – |
| C[C@H](NC(=O)CNC(=O)[C@@H](NC(=O)[C@H](Cc1cccc2ccccc12)NC(=O)CNC(=O)CNC(=O)[C@@H](N)Cc1ccccc1)[C@@H](C)O)C(=O)N[C@@H](CCCN=C(N)N)C(=O)N[C@@H](CCCCN)C(=O)N[C@@H](CO)C(=O)N[C@@H](C)C(=O)N[C@@H](CCCN=C(N)N)C(=O)N[C@@H](CCCCN)C(N)=O | – | – | Emax [11]: -80% |
